Test results as given in ChEMBL document CHEMBL3120062, “Novel 8-(p-substituted-phenyl/benzyl)xanthines with selectivity for the A2A adenosine receptor possess bronchospasmolytic activity” (Eur J Med Chem, 2014).
Active and inactive are the calls of the source. The rule behind the calls is not given here.

Legend:
[1] = test system: Cavia porcellus; assay: Bronchospasmolytic activity in histamine aerosol-induced Dunkin-Hartley guinea pig assessed as survival at 50 mg/kg, po pretreated for 1 hr followed by histamine aerosol-challenge relative to control; assay type: functional
Method in brief: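 Male Dunkin Hartley guinea pigs (250 ± 30 g), 4 per group, fasted overnight. Each animal was given test drug, theophylline or vehicle at 50 mg/kg by mouth in CMC + distilled water, 1 h before challenge. It was then exposed singly in a histamine chamber to 5 ml of 1% histamine aerosolised over 1 min. Onset, jerk duration, severity and death or survival were recorded. Survival is given as % of the group.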

[2] = test system: Cavia porcellus; assay: Bronchospasmolytic activity in histamine aerosol-induced Dunkin-Hartley guinea pig assessed as duration of jerks at 50 mg/kg, po pretreated for 1 hr followed by histamine aerosol-challenge (reference value: 172 +/- 4 seconds); assay type: functional
[3] = organism: Homo sapiens; assay: Selectivity ratio of Ki for human recombinant adenosine A3 receptor to Ki for human recombinant adenosine A2A receptor
[4] = organism: Homo sapiens; assay: Selectivity ratio of Ki for human recombinant adenosine A2B receptor to Ki for human recombinant adenosine A2A receptor
[5] = biological target: T1, Adenosine receptor A3 (Homo sapiens, UniProt P0DMS8); assay: Displacement of [3H]-HEMADO from human recombinant adenosine A3 receptor expressed in CHO cell membranes after 3 hrs by microbeta counting analysis
T1 sequence (P0DMS8 whole entry): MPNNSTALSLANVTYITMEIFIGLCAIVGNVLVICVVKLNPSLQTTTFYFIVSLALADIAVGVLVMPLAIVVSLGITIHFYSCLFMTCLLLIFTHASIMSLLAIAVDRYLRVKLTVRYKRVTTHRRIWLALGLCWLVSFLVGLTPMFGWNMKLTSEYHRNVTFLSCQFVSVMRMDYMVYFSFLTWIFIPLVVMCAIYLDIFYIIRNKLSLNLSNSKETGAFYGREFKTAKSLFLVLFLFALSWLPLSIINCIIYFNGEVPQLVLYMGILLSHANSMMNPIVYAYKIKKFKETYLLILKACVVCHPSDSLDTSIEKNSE
Method in brief: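 Human A3 receptor in stably transfected CHO cell membranes (10-50 µg protein), resuspended in 50 mM Tris/HCl, 10 mM MgCl2, 1 mM EDTA, pH 8.25. Incubated with [3H]HEMADO (1 nM) for 3 h at 25 °C, then filtered, washed and scintillation counted. Nonspecific binding was defined with R-PIA. Ki came from non-linear curve fitting; geometric means of 3–5 experiments.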

[6] = biological target: T2, Adenosine receptor A2b (Homo sapiens, UniProt P29275); assay: Binding affinity to human recombinant adenosine A2B receptor expressed in CHO cell membranes assessed as inhibition of NECA-stimulated adenylyl cyclase activity after 20 mins
T2 sequence (P29275 whole entry): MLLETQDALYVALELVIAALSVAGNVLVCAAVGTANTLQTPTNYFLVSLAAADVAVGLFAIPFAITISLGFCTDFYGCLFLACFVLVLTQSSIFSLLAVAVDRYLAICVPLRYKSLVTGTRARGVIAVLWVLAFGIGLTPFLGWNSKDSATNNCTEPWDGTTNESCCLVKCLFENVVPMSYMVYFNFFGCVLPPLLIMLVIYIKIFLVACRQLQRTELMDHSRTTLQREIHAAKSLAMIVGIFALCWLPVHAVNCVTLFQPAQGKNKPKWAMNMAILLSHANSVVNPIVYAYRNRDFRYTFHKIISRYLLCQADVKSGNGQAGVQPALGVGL
Method in brief: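 Membranes from CHO cells stably expressing the human A2B receptor, prepared fresh by one 54,000 g spin and used immediately in 50 mM Tris/HCl pH 7.4. Concentration-dependent inhibition of NECA-stimulated adenylyl cyclase was measured with about 150,000 cpm [α-32P]ATP for 20 min. Ki was calculated from IC50 with the Cheng–Prusoff equation. Geometric means of 3–5 experiments.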

[7] = biological target: T3, Adenosine receptor A1 (Homo sapiens, UniProt P30542); assay: Displacement of [3H]-CCPA from human recombinant adenosine A1 receptor expressed in CHO cell membranes after 3 hrs by microbeta counting analysis
T3 sequence (P30542 whole entry): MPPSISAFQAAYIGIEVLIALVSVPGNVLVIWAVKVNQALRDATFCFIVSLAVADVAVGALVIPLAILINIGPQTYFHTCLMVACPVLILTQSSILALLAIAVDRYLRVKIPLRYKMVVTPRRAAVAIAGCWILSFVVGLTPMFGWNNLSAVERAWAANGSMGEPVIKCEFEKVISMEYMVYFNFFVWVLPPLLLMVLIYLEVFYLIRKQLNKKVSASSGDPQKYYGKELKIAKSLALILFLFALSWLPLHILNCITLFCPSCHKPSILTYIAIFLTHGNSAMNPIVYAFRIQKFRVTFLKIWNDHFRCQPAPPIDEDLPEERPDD
Method in brief: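 Human A1 receptor stably expressed in CHO cells. Crude membranes (10-50 µg protein) in 50 mM Tris/HCl pH 7.4 were incubated with [3H]CCPA (1 nM) for 3 h at 25 °C, then filtered, washed with ice-cold buffer and counted by scintillation. Nonspecific binding was defined with theophylline. Ki came from non-linear curve fitting; geometric means of 3–5 experiments.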

[8] = test system: Cavia porcellus; assay: Bronchospasmolytic activity in histamine aerosol-induced Dunkin-Hartley guinea pig assessed as time required for onset of bronchospasm at 50 mg/kg, po pretreated for 1 hr followed by histamine aerosol-challenge (reference value: 67 +/- 2 seconds); assay type: functional
[9] = biological target: Adenosine receptor A2a (Homo sapiens, UniProt P29274); assay: Displacement of [3H]-NECA from human recombinant adenosine A2A receptor expressed in CHO cell membranes after 3 hrs by microbeta counting analysis
Method in brief: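 Crude membranes (10-50 µg protein) from CHO cells stably expressing the human A2A receptor, in 50 mM Tris/HCl pH 7.4. Incubated with [3H]NECA (10 nM) for 3 h at 25 °C, then filtered, washed with ice-cold buffer and scintillation counted. Nonspecific binding was defined with R-PIA. Ki came from non-linear curve fitting; geometric means of 3–5 experiments.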

[10] = organism: Homo sapiens; assay: Selectivity ratio of Ki for human recombinant adenosine A1 receptor to Ki for human recombinant adenosine A2A receptor
[11] = test system: Cavia porcellus; assay: Bronchospasmolytic activity in histamine aerosol-induced Dunkin-Hartley guinea pig assessed as severity of bronchospasm at 50 mg/kg, po pretreated for 1 hr followed by histamine aerosol-challenge; assay type: functional, organism-based; design: dose 50 mg/kg

Chain of Adenosine receptor A2a (P29274 whole entry): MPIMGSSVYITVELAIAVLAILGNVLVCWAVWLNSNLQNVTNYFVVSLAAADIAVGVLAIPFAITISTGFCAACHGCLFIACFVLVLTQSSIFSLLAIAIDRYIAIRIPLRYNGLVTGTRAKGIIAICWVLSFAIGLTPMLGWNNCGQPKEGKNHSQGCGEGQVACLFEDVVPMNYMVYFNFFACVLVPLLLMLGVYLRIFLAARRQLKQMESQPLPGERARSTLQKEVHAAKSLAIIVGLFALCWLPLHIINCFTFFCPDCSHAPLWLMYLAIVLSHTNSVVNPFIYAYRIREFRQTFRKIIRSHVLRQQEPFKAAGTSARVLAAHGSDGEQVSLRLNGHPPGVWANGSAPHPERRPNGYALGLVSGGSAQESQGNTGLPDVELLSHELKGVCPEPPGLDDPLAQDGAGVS

SMILES	survival at 50 mg/kg [1]	Time [2]	Ratio Ki [3]	Ratio Ki [4]	Ki [5]	Ki [6]	Ki [7]	Time [8]	Ki [9]	Ratio Ki [10]	Activity [11]
CCN(CC)CCOc1ccc(-c2nc3c([nH]2)c(=O)n(C)c(=O)n3C)cc1	75%	49 s	27	10	6.82 µM	2.59 µM	1.59 µM	115 s	0.25 µM	6.4	
Cn1c(=O)c2[nH]c(-c3ccc(OCCCn4ccnc4)cc3)nc2n(C)c1=O	75%	71 s	54	25	2.27 µM	1.05 µM	0.89 µM	108 s	0.042 µM	21	
Cn1c(=O)c2[nH]c(Cc3ccc(OCCCn4ccnc4)cc3)nc2n(C)c1=O	50%		> 9.5	> 3.2	> 30 µM	> 10 µM	> 30 µM	83 s	3.17 µM	> 9.5	
Cn1c(=O)c2[nH]c(-c3ccc(OCCCCl)cc3)nc2n(C)c1=O	100%	30 s	> 670	> 220	> 30 µM	> 10 µM	> 10 µM	114 s	0.045 µM	> 220	
Cn1c(=O)c2[nH]c(-c3ccc(OCCN4CCCC4)cc3)nc2n(C)c1=O	100%	32 s	23	9.9	4.6 µM	1.97 µM	1.2 µM	111 s	0.2 µM	6	
Cn1c(=O)c2[nH]c(Cc3ccc(OCCCN4CCOCC4)cc3)nc2n(C)c1=O	100%				> 30 µM	> 10 µM	> 30 µM	108 s	> 10 µM		
Cn1c(=O)c2[nH]c(-c3ccc(OCCCN4CCN(Cc5ccccc5Cl)CC4)cc3)nc2n(C)c1=O	100%		57	1.4	6.89 µM	0.17 µM	1.85 µM	109 s	0.12 µM	15	Active
Cn1c(=O)c2[nH]c(-c3ccc(OCCC4CCNCC4)cc3)nc2n(C)c1=O	75%	22 s	22	10	6.51 µM	2.9 µM	1.33 µM	121 s	0.29 µM	4.6	
Cn1c(=O)c2[nH]c(Cc3ccc(OCCCN4CCC5(CC4)OCCO5)cc3)nc2n(C)c1=O	50%	23 s	> 3.7	> 1.2	> 30 µM	> 10 µM	> 30 µM	73 s	8.09 µM	> 3.7	
Cn1c(=O)c2[nH]c(-c3ccc(OCCN4CCOCC4)cc3)nc2n(C)c1=O	100%	45 s	8.8	4.3	2.74 µM	1.34 µM	2.58 µM	104 s	0.31 µM	8.3	
Cn1c(=O)c2nc[nH]c2n(C)c1=O.O [THEOPHYLLINE]	100%	89 s						92 s			
CN(C)CCOc1ccc(-c2nc3c([nH]2)c(=O)n(C)c(=O)n3C)cc1	100%	39 s	24	12	9.38 µM	4.95 µM	1.82 µM	111 s	0.4 µM	4.6	
Cn1c(=O)c2[nH]c(Cc3ccc(OCCCCl)cc3)nc2n(C)c1=O	50%	44 s			> 30 µM	> 10 µM	> 30 µM	75 s	> 10 µM		
Cn1c(=O)c2[nH]c(-c3ccc(OC4CCCC4)cc3)nc2n(C)c1=O	50%	35 s	> 420	14	> 10 µM	1 µM	> 30 µM	72 s	0.072 µM	> 420	
